WNV NS2B-NS3 inh – inhibitors of West Nile virus NS2B-NS3 protease | 65,000 compounds, 0.18% hits | P06935 | z-score (test concentration not listed) | WNV NS2B-NS3 protease, fluorogenic substrate Ex360/Em465; active compounds read low; in the data active = z-score below about -3
Target sequence (P06935 1371-1501 limits assumed): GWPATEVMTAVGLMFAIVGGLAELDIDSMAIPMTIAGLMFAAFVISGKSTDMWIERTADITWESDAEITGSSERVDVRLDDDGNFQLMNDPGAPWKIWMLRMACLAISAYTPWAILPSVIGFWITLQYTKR
Target sequence (P06935 1502-1679 limits assumed): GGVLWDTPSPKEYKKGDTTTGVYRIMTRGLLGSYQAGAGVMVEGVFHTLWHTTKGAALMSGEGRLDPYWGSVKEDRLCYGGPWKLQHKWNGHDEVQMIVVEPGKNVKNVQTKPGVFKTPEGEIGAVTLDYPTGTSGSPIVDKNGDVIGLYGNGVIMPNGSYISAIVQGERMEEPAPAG
Ecoli tolC – blocks growth of E. coli BW25113 tolC mutant; AID 573; 65,000 compounds, 2.2% hits; OD615; growth inhibition, % at 10 µM (by protocol);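 active = growth inhibition at or above a cutoff equal to the mean over every tested compound plus 3 SD, cut at about 60% in these data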;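 also: growth measured after 20 h incubation at 37 °C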
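signal = optical density read at 615 nm | test system = E. coli ΔtolC::kan strain BW25113 | timing = 20 h compound exposure of bacteria at 37 °C | buffer or medium = LB medium plus 50 µg/mL kanamycin | compound dosing = 10 µM final, single dose | evaluation = % inhibition of E. coli growth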
M1 antagonist – blocks the rat M1 muscarinic receptor response to acetylcholine. P08482. 64,000 compounds, 3.4% hits. B-score at 10 µM. CHO-M1 cells, Fluo-4 calcium, ACh EC80 antagonist mode; active compounds read low;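 active = calcium fluorescence response, raw or row-and-column corrected B-score, differing from the plate sample mean either way at a set confidence level, mostly lower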
E coli WT exp – growth inhibitors of E. coli BW25113 wild type; OD600 absorbance; 98,000 compounds, 0.15% hits; growth inhibition, % at 100 µM; AID 710;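 active = growth inhibition above about 50% at one test dose, limit read from the data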;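 also: growth measured after 20 h incubation at 37 °C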
M1 agonist – activates the M1 muscarinic receptor; CHO-M1 cells, Fluo-4 calcium fluorescence, agonist mode; active compounds read high; B-score at 10 µM; 64,000 compounds, 3% hits; AID 626;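 active = fluorescence rise, raw or as B-score row- and column-corrected plate score, outside the 99.7% band of its plate's samples, either direction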
AP ELISA ortho – alternative pathway complement inhibition, orthogonal assay; Human serum alternative complement pathway, LPS-coated ELISA, C3 deposition; tested in compound mixtures; inhibition, % at 5 µM; 62,000 compounds, 0.08% hits; AID 1235;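 active = inhibition above 30% in each of the two pooled mixtures holding the compound, so the lower value exceeds 30%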;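 also: 0% = serum in Mg-EGTA without compound and 100% = EDTA serum blank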
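Test system: human serum complement alternative pathway, C3 deposition onto LPS / Medium: Mg2+-EGTA GVB++ buffer containing human serum at 1:15 dilution / Probe or stimulus: Plate-bound LPS / Times: 1 h at 37 °C / Signal: ELISA with HRP anti-human C3 antibody, TMB substrate, absorbance 450 nm / Measure: percent inhibition / Repeats: two pool placements per compound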
* marks the source's active call; other numbers are inactive results; . = no result shown. Only some compounds are listed: those with a hit (about 5.2% of all), similar ones and a draw of the others.

SMILES	WNV NS2B-NS3 inh	Ecoli tolC	M1 antagonist	E coli WT exp	M1 agonist	AP ELISA ortho
COc1ccc(-c2onc(C)c2-c2ccccc2)c(O)c1	-0.38	12.2	-0.0827	-7.0	-0.354	8.5
CC(C)c1ccc(OCc2nc(-c3ccccn3)no2)c(Br)c1	0.02	96.2*	-0.0771	1.0	-0.59	8.9
Cc1ccc(C(=O)N/C(=C\c2ccco2)C(=O)NCCCn2ccnc2)cc1C	.	.	.	8.0	.	.
CCc1c(C)nc2cc(-c3cc(OC)cc(OC)c3)nn2c1N1CCCC1	-0.69	74.7*	0.823	-29.0	0.848	8.3
O=C1/C(=C/c2ccncc2)SC(=S)N1C1CCS(=O)(=O)C1 (stereo not given)	.	.	.	54.0*	.	.
O=C1c2ccccc2NC(c2ccc(Cl)cc2Cl)N1O (stereo not given)	-1.4	13.4	0.00307	58.0*	0.0328	1.9
COc1ccccc1N1CCN(C(=O)c2oc3cc(C)c(C)cc3c2C)CC1	-0.74	71.6*	-0.0347	-2.0	0.618	13.9
O=C(NCc1ccccn1)c1ccc(Cn2cc(Br)cn2)o1	0.2	-4.2	2.32*	4.0	0.0587	4.2
Cc1cc(C)c(S(=O)(=O)N2CCCCC2)c(C)c1N(C)S(=O)(=O)c1ccccc1	.	.	.	-5.0	.	.
COc1cc(C)nc(N2CCCC(C(=O)NC3CCC(C)CC3)C2)n1 (stereo not given)	-0.03	-8.8	-15.8*	.	1.12	-0.3
O=C(CSc1cccc[n+]1[O-])c1cc2ccccc2o1	-0.28	5.4	0.109	97.0*	0.0177	7.4
O=C1CC(N2CCN(C3CC(=O)N(CCc4ccccc4)C3=O)CC2)C(=O)N1CCc1ccccc1 (stereo not given)	1.95	1.0	0.299	-12.0	0.107	.
CCOC(=O)C(CC(=O)O)N1CCCCC1 (stereo not given)	-3.07*	-0.3	0.288	2.0	0.015	.
CC(C)CNS(=O)(=O)c1ccc(S(=O)(=O)N2CCN(CCC#N)CC2)cc1	-0.4	-3.1	-0.672	-8.0	0.0986	4.5
O=C(CSc1nnc(-c2ccco2)n1Cc1ccco1)NCc1cccs1	-1.01	-2.8	-0.0961	1.0	1.41	18.7
O=C(COn1nnc2ccc(C(F)(F)F)cc21)Nc1nnc(-c2ccccc2)o1	0.18	100.0*	-0.344	-5.0	0.0362	-2.5
COc1ccc(C2(O)CC3CCC(C2)N3c2nc(C)cc(C)c2C#N)cc1 (stereo not given)	-0.19	85.0*	-0.0388	-11.0	0.51	25.1
CCC(C)Nc1nc2c(c(=O)n(C)c(=O)n2C)n1Cc1ccc(Cl)cc1 (stereo not given)	-0.9	28.6	-0.875	.	-1.17	15.0
Cc1ccccc1C(=O)N/N=C/c1ccc(OCC(=O)N2CCCCC2)cc1	.	.	.	0.0	.	.
COc1ccc(NC(=O)CCn2cccc2)cc1	1.94	-5.4	-2.34	10.0	0.335	6.0
O=C(NC1CC2CCC1C2)C1CCN(S(=O)(=O)c2ccc(-c3nn[nH]n3)cc2)CC1 (stereo not given)	-1.16	-20.4	0.079	3.0	0.0252	30.9*
COc1ccc(N2CCN(C(=O)C(C)(C)Oc3ccc(Cl)cc3)CC2)cc1	-2.51	24.7	-0.402	-5.0	0.0785	11.0
CC1CN(c2nc3c(c(=O)n(Cc4ccc(Cl)c(Cl)c4)c(=O)n3C)n2C)CC(C)O1 (stereo not given)	0.11	86.8*	-0.27	-1.0	0.0304	5.8
CC(=O)N1CC=C2C(C#N)=C(N)C(C#N)(C#N)C(CCc3ccccc3)C2C1 (stereo not given)	0.26	10.1	-1.04	-10.0	1.55	8.2
O=c1c2ccccc2nc(SCc2cn3ccsc3n2)n1-c1ccccc1F	0.14	65.2*	1.06	-12.0	0.659	5.7
SMILES	WNV NS2B-NS3 inh	Ecoli tolC	M1 antagonist	E coli WT exp	M1 agonist	AP ELISA ortho
O=C(CSc1nnnn1C1CCCC1)NCc1ccccc1	.	.	.	1.0	.	.
COC(=O)c1[nH]cnc1C(=O)c1ccccc1	-0.93	-19.5	0.275	-8.0	0.418	-1.4
O=C(NNC(=O)C(c1ccccc1)c1ccccc1)c1cccs1	.	.	.	3.0	.	.
CCSC(C)CC1C/C(=N/O)c2c(CC)noc2C1 (stereo not given)	0.42	61.1*	.	10.0	.	-5.5
O=C(CSc1nnc(Cc2ccccc2)n1Cc1ccco1)NC12CC3CC(CC(C3)C1)C2	1.28	82.7*	-1.78	-9.0	2.06	8.0
Cc1ccc(-n2nnnc2SCC(=O)c2cc(C)n(-c3cc(C)on3)c2C)cc1	0.84	-0.7	0.825*	-11.0	0.966	-1.8
COc1ccc(CNC(=O)C2CCCN(c3nc4ccccc4o3)C2)c(OC)c1 (stereo not given)	0.02	4.0	0.0995	-10.0	-0.079	-0.2
CCn1c(O)c(C=NCCN2CCOCC2)sc1=S	-4.55*	-34.0	0.708	-1.0	1.42	5.1
CCc1cc2c(N3CCN(c4ccccc4)CC3)ncnc2s1	-0.51	93.3*	0.00617	-9.0	-0.578	14.6
C=CCNc1ncnc2c1cnn2-c1ccc(Cl)cc1	-0.69	-10.8	-0.008	-5.0	-0.584	6.9
CCn1ncc(C2=NOC(C(=O)NCCc3ccccc3)C2)c1C (stereo not given)	-0.63	-10.2	-0.502	-4.0	-0.415	13.9
CCOc1ccc(N(CC(=O)Nc2ccc(C)c(C)c2)S(=O)(=O)c2c(C)noc2C)cc1	0.25	61.5*	0.0982	-18.0	-0.489	10.9
C=CCn1c(SCc2nc3ccccc3c(=O)[nH]2)nnc1-c1cc2cc(Cl)ccc2o1	0.98	1.6	0.44	-18.0	0.284	-2.5
COc1ccc(OCCSc2ncn[nH]2)cc1	.	.	.	8.0	.	.
Brc1cccc(C2CC(c3ccccc3)n3nnnc3N2)c1 (stereo not given)	-0.37	62.9*	-0.552	14.0	-0.273	10.6
Oc1ccccc1-c1nc(NCc2ccco2)c2ccccc2n1	-0.33	13.1	-0.613	2.0	5.6	.
O=S(=O)(NCCOCC(F)(F)F)c1ccc2oc3ccccc3c2c1	1.16	34.9	-0.352	4.0	0.723	12.3
COc1ccc(Cn2nnnc2C(c2ccccc2)N2CCN(C3CCCC3)CC2)cc1 (stereo not given)	0.2	-2.2	1.86*	-5.0	0.553	7.8
Nc1cc(OC(=O)c2ccco2)nn1S(=O)(=O)c1ccc(F)cc1	-11.2*	-11.0	0.113	6.0	-0.457	-3.9
CC(=O)NCc1nc2ccccc2n1Cc1ccccc1C	-0.56	-0.9	0.825	-2.0	-0.25	17.9
CCCN(CCC)c1nc2ccccc2nc1C(C#N)C(=O)OCCOC (stereo not given)	-0.45	80.2*	0.371	-4.0	0.521	15.0
Cc1nnc(SCC(=O)N2c3ccccc3Sc3ccccc32)n1N	0.07	-8.4	0	-2.0	3.25	19.2
Cc1c(NC(=O)c2ccc(F)cc2)c(=O)n(-c2ccccc2)n1C	0.25	-9.3	0.45	9.0	1.43	14.1
CCCCOC(=O)Nc1cc(C(=O)OC)ccc1C(=O)OC	0.86	66.6*	0.414	-1.0	0.795	13.0
COc1ccc(NC(=O)c2c(F)c(F)c(F)c(F)c2F)cc1Cl	-1.13	8.8	0.308	1.0	-0.192	5.0
Cn1c(=O)c2c(nc(N3CCCCC3)n2CCSc2nc3ccccc3o2)n(C)c1=O	2.25	.	-0.924	.	-0.755	-13.0
COC(=O)c1ccc(CSc2nc3ccccc3o2)cc1	-0.45	65.3*	0	7.0	-0.926	3.2
Fc1cccc(Cl)c1Cn1nnc(-c2ccc3c(c2)OCO3)n1	-0.31	62.8*	0.503	-8.0	0.07	-9.3

Screening data deposited in PubChem by several laboratories.
